Measurements: ChEMBL document CHEMBL4049426, “Identification of the Clinical Candidate (R)-(1-(4-Fluorophenyl)-6-((1-methyl-1H-pyrazol-4-yl)sulfonyl)-4,4a,5,6,7,8-hexahydro-1H-pyrazolo[3,4-g]isoquinolin-4a-yl)(4-(trifluoromethyl)pyridin-2-yl)methanone (CORT125134): A Selective Glucocorticoid Receptor (GR) Antagonist” (J Med Chem, 2017)

What was measured:
Glucocorticoid receptor [1] = target: T1, Glucocorticoid receptor (Homo sapiens, UniProt P04150); assay: Antagonist activity at glucocorticoid receptor in human HepG2 cells assessed as inhibition of dexamethasone-induced tyrosine amino transferase activity preincubated for 30 mins followed by dexamethasone addition measured after 20 hrs; type: cell-based
T1 sequence (P04150 whole entry): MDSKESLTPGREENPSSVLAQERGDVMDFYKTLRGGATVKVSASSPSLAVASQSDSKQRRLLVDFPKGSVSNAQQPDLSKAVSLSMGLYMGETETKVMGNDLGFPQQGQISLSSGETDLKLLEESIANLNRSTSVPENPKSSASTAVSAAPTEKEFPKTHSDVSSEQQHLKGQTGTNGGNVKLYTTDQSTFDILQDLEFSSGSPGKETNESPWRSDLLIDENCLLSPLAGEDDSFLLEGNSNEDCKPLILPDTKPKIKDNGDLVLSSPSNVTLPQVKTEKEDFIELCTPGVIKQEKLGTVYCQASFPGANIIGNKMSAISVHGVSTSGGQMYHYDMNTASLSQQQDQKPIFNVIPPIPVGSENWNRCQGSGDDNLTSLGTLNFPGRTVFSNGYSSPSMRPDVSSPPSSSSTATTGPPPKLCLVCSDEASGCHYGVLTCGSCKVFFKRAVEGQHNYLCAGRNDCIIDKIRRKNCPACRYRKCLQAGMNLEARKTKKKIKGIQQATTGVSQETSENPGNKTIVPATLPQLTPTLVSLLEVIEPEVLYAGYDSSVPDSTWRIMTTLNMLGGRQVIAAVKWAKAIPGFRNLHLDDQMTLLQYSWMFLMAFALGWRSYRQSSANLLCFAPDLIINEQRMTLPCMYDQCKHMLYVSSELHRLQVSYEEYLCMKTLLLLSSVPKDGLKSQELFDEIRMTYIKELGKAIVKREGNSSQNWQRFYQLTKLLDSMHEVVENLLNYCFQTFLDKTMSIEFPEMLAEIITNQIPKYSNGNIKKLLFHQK

[2] = AUC in Sprague-Dawley CD-1 rat plasma at 3 mg/kg, po administered as cassette dose via gavage measured up to 24 hrs by LC/MS analysis; type: ADME, organism-based; parameters: time < 24 hr, dose 3 mg/kg, route oral
How it was run: (§1)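 Three male Sprague Dawley CD-1 rats (220-250g) with jugular vein catheters; three test compounds plus a reference dosed together by oral gavage, 3mg/kg each, in DMSO:0.5% methylcellulose 10:90 (0.6mg/mL per compound), 5mL/kg. Plasma sampled pre-dose and at 0.25, 0.5, 1, 2, 4, 6, 8, 24 h; LC/MS.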

[3] = Cmax in Sprague-Dawley CD-1 rat plasma at 3 mg/kg, po administered as cassette dose via gavage measured up to 24 hrs by LC/MS analysis; type: ADME, organism-based; parameters: dose 3 mg/kg, route oral; how it was run: as §1
Glucocorticoid receptor [4] = target: T1, Glucocorticoid receptor; assay: Displacement of fluormone GS Red from human glucocorticoid receptor after 4 hrs by fluorescence polarization assay
[5] = AUC in Sprague-Dawley CD-1 rat plasma at 5 mg/kg, po administered through gavage measured up to 24 hrs by LC/MS analysis; type: ADME, organism-based; parameters: dose 5 mg/kg, time < 24 hr, route oral
How it was run: (§2)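 Jugular-catheterized male Sprague Dawley CD-1 rats (220-250g). Oral arm: five rats, 5mg/kg gavage, 1mg/mL in DMSO:0.5% methylcellulose 10:90, 5mL/kg, sampled pre-dose and 0.25-24 h. i.v. arm: three rats, 1mg/kg, 0.5mg/mL in DMSO:PEG400:propylene glycol 10:45:45, sampled pre-dose and 0.08-24 h. Plasma by LC/MS.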

[6] = Oral bioavailability in monkey plasma at 20 mg/kg measured up to 24 hrs by LC/MS analysis; type: ADME, organism-based, Macaca mulatta; conditions: rhesus monkey
How it was run: (§3)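 Monkey i.v./p.o. study: oral 20mg/kg in 10% DMSO, 0.1% Tween 80, 0.5% hydroxypropylmethylcellulose in water; i.v. dose 1mg/kg.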

[7] = Cmax in monkey plasma at 20 mg/kg, po measured up to 24 hrs by LC/MS analysis; type: ADME, organism-based, Macaca mulatta; parameters: dose 20 mg/kg, route oral; conditions: rhesus monkey; how it was run: as §3
[8] = Oral bioavailability in Sprague-Dawley CD-1 rat plasma at 5 mg/kg administered through gavage measured up to 24 hrs by LC/MS analysis; type: ADME, organism-based; how it was run: as §2
[9] = Cmax in Sprague-Dawley CD-1 rat plasma at 5 mg/kg, po administered through gavage measured up to 24 hrs by LC/MS analysis; type: ADME, organism-based; parameters: dose 5 mg/kg, route oral; how it was run: as §2
[10] = AUC in monkey plasma at 20 mg/kg, po measured up to 24 hrs by LC/MS analysis; type: ADME, organism-based, Macaca mulatta; parameters: dose 20 mg/kg, time < 24 hr, route oral; conditions: rhesus monkey; how it was run: as §3

Ki (Glucocorticoid receptor [1]) [nM]	AUC at 24 h [2] [ng·h/mL]	Cmax [3] [ng/mL]	Ki (Glucocorticoid receptor [4]) [nM]	SMILES	further results
9.7	450	91.5	–	Cn1cc(S(=O)(=O)N2CCC3=Cc4c(cnn4-c4ccc(F)cc4)C[C@]3(C(=O)c3cc(C(F)(F)F)ccn3)C2)nn1	–
5.1	–	–	0.21	Cc1ccnc(C(=O)[C@]23Cc4cnn(-c5ccc(F)cc5)c4C=C2CCN(S(=O)(=O)c2cccc(C(F)(F)F)c2)C3)c1	–
24	–	–	–	Cn1ccc(S(=O)(=O)N2CC[C@H]3Cc4c(cnn4-c4ccc(F)cc4)C[C@]3(C(=O)c3cc(C(F)(F)F)ccn3)C2)n1	–
12	283	110	–	Cc1c(S(=O)(=O)N2CCC3=Cc4c(cnn4-c4ccc(F)cc4)C[C@]3(C(=O)c3cc(C(F)(F)F)ccn3)C2)cnn1C	–
–	726	125	–	O=C(c1ccccn1)[C@]12Cc3cnn(-c4ccc(F)cc4)c3C=C1CCN(S(=O)(=O)c1ccc(C(F)(F)F)c(F)c1)C2	–
31	–	–	–	Cn1nncc1S(=O)(=O)N1CCC2=Cc3c(cnn3-c3ccc(F)cc3)C[C@]2(C(=O)c2cc(C(F)(F)F)ccn2)C1	–
44	–	–	–	O=C(c1ccccn1)[C@]12Cc3cnn(-c4ccc(F)cc4)c3C[C@@H]1CCN(S(=O)(=O)c1cccc(C(F)(F)F)c1)C2	–
10	–	–	–	CCn1nccc1S(=O)(=O)N1CCC2=Cc3c(cnn3-c3ccc(F)cc3)C[C@]2(C(=O)c2cc(C(F)(F)F)ccn2)C1	AUC at 24 h [5]: 1530 ng·h/mL; bioavailability [6]: 1.5%; Cmax [7]: 20.8 ng/mL; bioavailability [8]: 52%; Cmax [9]: 511 ng/mL; AUC at 24 h [10]: 193 ng·h/mL
–	239	140	–	N#Cc1cccc(S(=O)(=O)N2CCC3=Cc4c(cnn4-c4ccc(F)cc4)C[C@]3(C(=O)c3ccccn3)C2)c1	–
7.6	–	–	–	O=C(c1cc(C(F)(F)F)ccn1)[C@]12Cc3cnn(-c4ccc(F)cc4)c3C=C1CCN(S(=O)(=O)c1cn[nH]c1)C2	–
16	1220	197	0.59	O=C(c1nccs1)[C@]12Cc3cnn(-c4ccc(F)cc4)c3C=C1CCN(S(=O)(=O)c1ccc(Cl)c(Cl)c1)C2	–
10	–	–	0.29	Cc1cnc(C(=O)[C@]23Cc4cnn(-c5ccc(F)cc5)c4C=C2CCN(S(=O)(=O)c2cccc(C(F)(F)F)c2)C3)s1	–
120	–	–	–	Cn1nncc1S(=O)(=O)N1CC[C@H]2Cc3c(cnn3-c3ccc(F)cc3)C[C@]2(C(=O)c2cc(C(F)(F)F)ccn2)C1	–
7.4	135	30	1.3	Cc1cnc(C(=O)[C@]23Cc4cnn(-c5ccc(F)cc5)c4C=C2CCN(S(=O)(=O)c2ccc(F)c(F)c2)C3)s1	–
7.5	–	–	0.14	Cc1ccc(C(=O)[C@]23Cc4cnn(-c5ccc(F)cc5)c4C=C2CCN(S(=O)(=O)c2cccc(C)c2)C3)nc1	–
7.5	173	48	0.42	Cc1ccnc(C(=O)[C@]23Cc4cnn(-c5ccc(F)cc5)c4C=C2CCN(S(=O)(=O)c2ccc(C(F)(F)F)c(F)c2)C3)c1	–
69	–	–	–	Cc1n[nH]c(C)c1S(=O)(=O)N1CCC2=Cc3c(cnn3-c3ccc(F)cc3)C[C@]2(C(=O)c2cc(C(F)(F)F)ccn2)C1	–
17	446	103	0.48	O=C(c1nccs1)[C@]12Cc3cnn(-c4ccc(F)cc4)c3C=C1CCN(S(=O)(=O)c1cccc(C(F)(F)F)c1)C2	–
28	780	150	–	Cn1cc(S(=O)(=O)N2CCC3=Cc4c(cnn4-c4ccc(F)cc4)C[C@]3(C(=O)c3ccccn3)C2)cn1	–
–	83	31	–	Cc1cccc(S(=O)(=O)N2CCC3=Cc4c(cnn4-c4ccc(F)cc4)C[C@]3(C(=O)c3ccccn3)C2)c1	–

Ki (Glucocorticoid receptor [1]) [nM]	AUC at 24 h [2] [ng·h/mL]	Cmax [3] [ng/mL]	Ki (Glucocorticoid receptor [4]) [nM]	SMILES	further results
4.6	701	126	–	CCn1cc(S(=O)(=O)N2CCC3=Cc4c(cnn4-c4ccc(F)cc4)C[C@]3(C(=O)c3cc(C(F)(F)F)ccn3)C2)cn1	–
12	–	–	–	Cn1ncc(S(=O)(=O)N2CC[C@H]3Cc4c(cnn4-c4ccc(F)cc4)C[C@]3(C(=O)c3cc(C(F)(F)F)ccn3)C2)n1 [EXICORILANT]	AUC at 24 h [5]: 9420 ng·h/mL; bioavailability [8]: 100%; Cmax [9]: 1260 ng/mL
9.2	143	72	0.12	O=C(c1ccccn1)[C@]12Cc3cnn(-c4ccc(F)cc4)c3C=C1CCN(S(=O)(=O)c1cc(F)cc(F)c1)C2	–
1.7	–	–	0.19	CCc1ccnc(C(=O)[C@]23Cc4cnn(-c5ccc(F)cc5)c4C=C2CCN(S(=O)(=O)c2cccc(C#N)c2)C3)c1	–
3.1	860	255	–	Cn1ncc(S(=O)(=O)N2CCC3=Cc4c(cnn4-c4ccc(F)cc4)C[C@]3(C(=O)c3cc(C(F)(F)F)ccn3)C2)n1 [NENOCORILANT]	–
–	974	215	–	O=C(c1ccccn1)[C@]12Cc3cnn(-c4ccc(F)cc4)c3C=C1CCN(S(=O)(=O)c1ccc(F)c(F)c1)C2	–
37	–	–	0.23	O=C(c1nccs1)[C@]12Cc3cnn(-c4ccc(F)cc4)c3C=C1CCN(S(=O)(=O)c1ccc(F)c(F)c1)C2	–
60	–	–	–	Cn1cc(S(=O)(=O)N2CC[C@H]3Cc4c(cnn4-c4ccc(F)cc4)C[C@]3(C(=O)c3cc(C(F)(F)F)ccn3)C2)nn1	–
34	–	–	–	Cn1cc(S(=O)(=O)N2CC[C@H]3Cc4c(cnn4-c4ccc(F)cc4)C[C@]3(C(=O)c3cc(C(F)(F)F)ccn3)C2)cn1	–
6.6	863	291	–	Cn1ccc(S(=O)(=O)N2CCC3=Cc4c(cnn4-c4ccc(F)cc4)C[C@]3(C(=O)c3cc(C(F)(F)F)ccn3)C2)n1	AUC at 24 h [5]: 986 ng·h/mL; bioavailability [8]: 68%; Cmax [9]: 510 ng/mL
14	–	–	0.2	Cc1cccc(S(=O)(=O)N2CCC3=Cc4c(cnn4-c4ccc(F)cc4)C[C@]3(C(=O)c3cccc(C)n3)C2)c1	–
63	–	–	0.88	Cc1csc(C(=O)[C@]23Cc4cnn(-c5ccc(F)cc5)c4C=C2CCN(S(=O)(=O)c2cccc(C(F)(F)F)c2)C3)n1	–
4.3	–	–	0.14	Cc1ccnc(C(=O)[C@]23Cc4cnn(-c5ccc(F)cc5)c4C=C2CCN(S(=O)(=O)c2cc(F)cc(F)c2)C3)c1	–
68	–	–	–	CCn1nccc1S(=O)(=O)N1CC[C@H]2Cc3c(cnn3-c3ccc(F)cc3)C[C@]2(C(=O)c2cc(C(F)(F)F)ccn2)C1	–
7.4	135	30	0.32	Cc1cnc(C(=O)[C@]23Cc4cnn(-c5ccc(F)cc5)c4C=C2CCN(S(=O)(=O)c2ccc(Cl)c(Cl)c2)C3)s1	–
4.8	49	20	0.32	N#Cc1cccc(S(=O)(=O)N2CCC3=Cc4c(cnn4-c4ccc(F)cc4)C[C@]3(C(=O)c3cc(C(F)(F)F)ccn3)C2)c1	–
4.5	217	70	0.15	Cc1ccnc(C(=O)[C@]23Cc4cnn(-c5ccc(F)cc5)c4C=C2CCN(S(=O)(=O)c2cccc(C#N)c2)C3)c1	–
5.7	421	113	0.14	Cc1ccnc(C(=O)[C@]23Cc4cnn(-c5ccc(F)cc5)c4C=C2CCN(S(=O)(=O)c2ccc(F)c(F)c2)C3)c1	–
3.3	44	11	0.08	Cc1cccc(S(=O)(=O)N2CCC3=Cc4c(cnn4-c4ccc(F)cc4)C[C@]3(C(=O)c3cc(C)ccn3)C2)c1	–

SMILES	Ki (Glucocorticoid receptor [1]) [nM]	AUC at 24 h [2] [ng·h/mL]	Cmax [3] [ng/mL]	Ki (Glucocorticoid receptor [4]) [nM]	further results
O=C(c1ccccn1)[C@]12Cc3cnn(-c4ccc(F)cc4)c3C=C1CCN(S(=O)(=O)c1ccc(C(F)(F)F)cc1)C2 [DAZUCORILANT]	12	–	–	–	–
